The entries come from a sample that favours hits as a whole.
PTK2B oligo ant: antagonists of Pyk2 self-association, primary screen, Q293 cells, FERM NanoBiT luminescence, HTS | Protein-tyrosine kinase 2-beta (Homo sapiens), Q14289 | stronger effect = lower value | z-score (the deposit names both 25 µM and 10 µM) | actives 0.83% (n = 99,000) | AID 1347419, 2020;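 active = Z-score of -3 or lower, scaled per plate to the spread of control and sample wells; inactive = z-score above -3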;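 note: negative z-score means lost luminescence so less FERM oligomerization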
HUVEC prolif 384: inhibitors of HUVEC proliferation, primary screen, cell-based, 384-well. AID 648, 2007. CellTiter-Glo luminescence, 72 h; stronger effect = lower value. actives 1.1% (n = 86,000). viability, % at 10 µM (by protocol);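 active = viability at or below 30%; inactive = viability above 30%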;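 note: 100% = median luminescence of DMSO-only cell control wells on each plate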
PTEN del growth: growth suppression of PTEN-null HCT116, primary screen, cell-based, CellTiter-Glo; AID 827, 2007; viability, % at 10 µM; HCT116 PTEN-null viability, 60 h; stronger effect = lower value; actives 1.2% (n = 140,000);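 active = viability at or below a set limit, 4 SD under the median of all tested compounds, cut at about 3.7% in these data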;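 note: PTEN knockout HCT116 line with beta catenin targeted HCT116 as companion control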
Lung fibro prol: antiproliferative effect on LL 47 fibroblasts – human, LL 47 cells, CellTiter-Glo luminescence, primary screen. LL 47 human lung fibroblast viability, ATP luminescence; stronger effect = lower value. viability, % at 10 µM. actives 1.1% (n = 85,000);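 active = viability at or below 50% in the single dose screen; inactive = viability above 50%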;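 note: compound exposure lasted 72 h before the ATP readout; 100% = median luminescence of untreated cell-only wells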
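Signal: luminescent ATP detection, CellTiter-Glo; assay system: LL 47 human lung fibroblasts; input: 1,150 cells/well; incubation: overnight cell rest, 72 h compound treatment at 37 °C; measure: % viability versus median cells-only luminescence; medium: IMEM growth medium with 15% fetal bovine serum; dosing: compound addition at 0.1% DMSO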
bCat KO growth: primary screen for growth suppressors in beta-catenin knockout HCT116 cells (colon tumor, human); HCT116 beta-catenin knockout viability, CellTiter-Glo, 60 h; stronger effect = lower value; viability, % at 10 µM; actives 1.5% (n = 140,000);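 active = viability at or under a set limit, the compound median less 4 SD, cut at about 6% in these data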;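 note: 0% = Hyamine 1622 control at 20 µM and 100% = untreated cell control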
H69AR growth 86K: proliferation blockers of H69AR lung cancer cells, primary screen, cell-based, human, 86K library | H69AR lung tumor viability, ATP luminescence, 72 h; stronger effect = lower value | viability, % at 10 µM | actives 6% (n = 85,000) | AID 598, 2007;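 active = viability at or below 40%; inactive = viability above 40%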;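 note: multidrug resistant small cell line overexpressing MRP-1 efflux transporter; 100% = mean luminescence of untreated control wells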
* marks the source's active call; other numbers are inactive results.

`CCCCCCCCOC(=O)C(NC(=O)CCC(=O)Nc1ccc(S(N)(=O)=O)cc1)C(O)c1ccccc1` (configuration not stated) gave PTK2B oligo ant 1.4, HUVEC prolif 384 78, PTEN del growth 95, Lung fibro prol 97, bCat KO growth 94 and H69AR growth 86K 91.
Screening CCCn1c(SCC(=O)c2ccc3c(c2)NC(=O)CO3)nc2ccccc21 returned PTEN del growth 28 and bCat KO growth 4.6*.
CCOc1nc(Nc2ccc(OC)c(Cl)c2)nc(OCC)n1 was read as PTK2B oligo ant -1.6, HUVEC prolif 384 90, PTEN del growth 84, Lung fibro prol 92, bCat KO growth 91 and H69AR growth 86K 36*.
Screening CCc1ccccc1NC(=O)C(CC)Sc1nc2cc3c(cc2c(=O)n1Cc1ccco1)OCO3 (configuration not stated) returned PTK2B oligo ant -0.93, HUVEC prolif 384 46, PTEN del growth 101, Lung fibro prol 85, bCat KO growth 102 and H69AR growth 86K 6.3*.
Cc1cc(C)c2c(n1)nn1c(NCCN3CCOCC3)cc(C)nc21 was read as PTK2B oligo ant -1.7, HUVEC prolif 384 94, PTEN del growth 88, Lung fibro prol 105, bCat KO growth 90 and H69AR growth 86K 88.
Screening COc1ccccc1C(=O)Nc1c(C)n(C)n(-c2ccccc2)c1=O returned PTK2B oligo ant 0.81, HUVEC prolif 384 104, PTEN del growth 86, Lung fibro prol 101, bCat KO growth 98 and H69AR growth 86K 97.
`Cc1cccc(NC(=O)CSc2nc3ccccc3o2)c1` gave PTK2B oligo ant 2.1, PTEN del growth 100 and bCat KO growth 91.
Screening Cc1cc(NCCCn2ccnc2)n2ncc(-c3ccccc3)c2n1 returned PTK2B oligo ant -0.1, HUVEC prolif 384 68, PTEN del growth 76, Lung fibro prol 82, bCat KO growth 78 and H69AR growth 86K 27*.
For O=C(Cn1cnc2ccccc21)Nc1cc(C(F)(F)F)ccc1N1CCOCC1 the results were PTK2B oligo ant -0.52, HUVEC prolif 384 108, PTEN del growth 75, Lung fibro prol 97, bCat KO growth 80 and H69AR growth 86K 97.
COc1ccc(CC(=O)Nc2cc(C)c3c(=O)oc4ccccc4c3n2)cc1 was read as HUVEC prolif 384 69, Lung fibro prol 64 and H69AR growth 86K 22*.
`COc1cc(/C=C2\SC(=S)N(Nc3ncc(C(F)(F)F)cc3Cl)C2=O)ccc1O` gave PTK2B oligo ant -3.1*, PTEN del growth 106 and bCat KO growth 99.
For CCOC(=O)c1cnc(-n2nc(C)cc2C)nc1NC1CCCCC1 the results were PTK2B oligo ant -2.6, HUVEC prolif 384 32, PTEN del growth 2.1*, bCat KO growth 1.9* and H69AR growth 86K 1.1*.
CCN(CC(=O)Nc1cc(C)nn1-c1nc(C)cc(C)n1)Cc1ccccc1 was read as PTK2B oligo ant -0.17, HUVEC prolif 384 51, PTEN del growth 52, Lung fibro prol 73, bCat KO growth 56 and H69AR growth 86K 14*.
`O=C(Nc1ccc2oc(-c3cccnc3)nc2c1)c1cccnc1` gave PTK2B oligo ant 0.4, HUVEC prolif 384 88, PTEN del growth 95, Lung fibro prol 111, bCat KO growth 98 and H69AR growth 86K 99.
CCOC(=O)c1ccc(NC(=O)COc2ccc(S(=O)(=O)NC(C)(C)C)cc2)cc1 was read as PTK2B oligo ant 2, HUVEC prolif 384 102, PTEN del growth 101, Lung fibro prol 107, bCat KO growth 88 and H69AR growth 86K 89.
`COc1ccc(N2CCN(c3oc(COc4ccccc4)nc3C#N)CC2)cc1` gave PTK2B oligo ant 0.1, HUVEC prolif 384 107, PTEN del growth 76, Lung fibro prol 102, bCat KO growth 77 and H69AR growth 86K 94.
Screening CC(C)C(NC(=O)OC(C)(C)C)C(=O)N1CCCC1C(=O)NC(Cc1ccccc1)C(N)=O (configuration not stated) returned PTK2B oligo ant 1, HUVEC prolif 384 82, PTEN del growth 78, Lung fibro prol 97, bCat KO growth 73 and H69AR growth 86K 96.
Screening c1ccc(C2=Nn3c(nnc3-c3cc(-c4ccccc4)n[nH]3)SC2)cc1 returned PTK2B oligo ant -3.3*, HUVEC prolif 384 90, PTEN del growth 79, Lung fibro prol 63, bCat KO growth 77 and H69AR growth 86K 40*.
For COc1cc(C(=O)O/N=C2/C=C(C)C(=O)C=C2C)cc(OC)c1OC the results were PTEN del growth 6 and bCat KO growth 3.6*.
`COc1ccc(C2=NOC(C(=O)NCc3ccccc3)C2)cc1` (configuration not stated) gave PTK2B oligo ant 0.63, HUVEC prolif 384 62, PTEN del growth 82, Lung fibro prol 83, bCat KO growth 69 and H69AR growth 86K 44.
`COc1cc(C2NCC(c3ccc(Cl)cc3Cl)c3c2[nH]c2ccccc32)cc(OC)c1OC` (configuration not stated) gave PTEN del growth 61 and bCat KO growth 58.
`c1cnc2ccc(C(c3nnnn3C3CCCC3)N3CCN(c4nc5ccccc5s4)CC3)cc2c1` (configuration not stated) gave PTK2B oligo ant -1.7, HUVEC prolif 384 94, PTEN del growth 64, Lung fibro prol 92, bCat KO growth 84 and H69AR growth 86K 79.
For O=C(N/C(=C/c1ccco1)C(=O)N1CCCCC1)c1cccs1 the results were PTK2B oligo ant -0.39, PTEN del growth 89 and bCat KO growth 92.
Cc1cc(-c2csc(N)n2)c(C)n1CCc1ccccc1 was read as PTK2B oligo ant 0.96, HUVEC prolif 384 42, PTEN del growth 95, Lung fibro prol 89, bCat KO growth 93 and H69AR growth 86K 40*.
CC(=O)Nc1cccc(-c2nnc(SCC(=O)n3c4c(c5ccccc53)CCCC4)n2C)c1 was read as PTK2B oligo ant -0.48, HUVEC prolif 384 99, PTEN del growth 92, Lung fibro prol 98, bCat KO growth 86 and H69AR growth 86K 100.
For Cn1cnnc1Sc1cc(N2CCN(S(=O)(=O)c3ccc4ccccc4c3)CC2)ccc1[N+](=O)[O-] the results were PTEN del growth 110 and bCat KO growth 98.
`CCCN1C/C(=C/c2ccc3c(c2)OCO3)C(=O)/C(=C/c2ccc3c(c2)OCO3)C1` gave PTEN del growth 2.2* and bCat KO growth 2.0*.
